This note sets out measurements from ChEMBL document CHEMBL1152990, “The mechanism of action of beta-D-2'-deoxy-2'-fluoro-2'-C-methylcytidine involves a second metabolic pathway leading to beta-D-2'-deoxy-2'-fluoro-2'-C-methyluridine 5'-triphosphate, a potent inhibitor of the hepatitis C virus RNA-dependent RNA polymerase” (Antimicrob Agents Chemother, 2008).

The Km is the concentration of substrate that gives half-maximal velocity. One may read the kcat as the maximal rate divided by the concentration of active sites. By kcat/Km is commonly meant the turnover number divided by the Michaelis constant.

Substrate in series [1]: C[C@@]1(F)[C@H](O)[C@@H](COP(=O)(O)O)O[C@H]1n1ccc(=O)[nH]c1=O
Put plainly: Activity of cloned UMP-CMP kinase in human HuH7 cells assessed as formation of RO2433 diphosphate by spectrophotometry. The note with it: Huh-7. The series is classed as cell-based. The essentials:
(§1)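 Recombinant human kinase read out by PK/LDH coupling, following NADH oxidation at 340 nm. Rates were measured over varied substrate levels and fitted for steady-state parameters.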

Substrate in series [2]: C[C@@]1(F)[C@H](O)[C@@H](COP(=O)(O)O)O[C@H]1n1ccc(=O)[nH]c1=O
Put plainly: Ratio of Kcat to Km for cloned UMP-CMP kinase in human HuH7 cells assessed as formation of RO2433 diphosphate by spectrophotometry. It counts as cell-based. The note with it: Huh-7. The method, boiled down: as §1

Substrate in series [3]: Nc1ccn([C@H]2C[C@H](O)[C@@H](COP(=O)(O)O)O2)c(=O)n1
Put plainly: Activity of cloned deoxycytidylate deaminase in human HepG2 cells by spectrophotometric analysis. The series is classed as cell-based. The essentials: (§2)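 Recombinant human DCTD cloned from HepG2 cells, 9.3 nM final, with dCMP substrate. Spectrophotometric deamination at 37°C, monitoring absorbance at 290 nm (Δɛ = 1,694 M−1 cm−1). Rates from linear traces were fitted to Michaelis-Menten to obtain Km, kcat and kcat/Km.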

Substrate in series [4]: C[C@@]1(F)[C@H](O)[C@@H](COP(=O)(O)O)O[C@H]1n1ccc(N)nc1=O
Kind of series: Activity of cloned deoxycytidylate deaminase in human HepG2 cells by HPLC assay. It counts as cell-based. The method, boiled down:
(§3)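 Recombinant His-tagged human DCTD cloned from HepG2 cells. 0.56 μg enzyme in 50 mM Tris-HCl pH 7.5, 2 mM MgCl2, 20 mM β-mercaptoethanol, at 37°C. Samples taken at 5, 10 and 20 min, quenched with HCl and filtered. Nucleotides were resolved by SAX HPLC (KH2PO4 pH 3.5 gradient), detected at 254 nm and quantified against standard curves.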

Substrate in series [5]: Nc1ccn([C@H]2C[C@H](O)[C@@H](COP(=O)(O)O)O2)c(=O)n1
Put plainly: Ratio of Kcat to Km for cloned deoxycytidylate deaminase in human HepG2 cells by spectrophotometric analysis. It counts as cell-based. The method, boiled down:
as §2

Substrate in series [6]: C[C@@]1(F)[C@H](O)[C@@H](COP(=O)(O)O)O[C@H]1n1ccc(N)nc1=O
Put plainly: Ratio of Kcat to Km for cloned deoxycytidylate deaminase in human HepG2 cells by HPLC assay. The series is classed as cell-based. The essentials: as §3

Substrate in series [7]: C[C@@]1(F)[C@H](O)[C@@H](CO)O[C@H]1n1ccc(N)nc1=O
Kind of series: (§4) Activity of cloned cytidine deaminase in human HuH7 cells at 4 mM by spectrophotometric analysis. The series is classed as cell-based. The note with it: Huh-7. The method, boiled down: (§5)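 Recombinant human CDA cloned from Huh-7 cells. Reaction at 30°C in 50 mM Tris-HCl pH 7.5, started by adding enzyme. Deamination was followed spectrophotometrically at wavelengths chosen by substrate level, with Δɛ set per wavelength. Rates came from the linear trace and Beer's law and were fitted to Michaelis-Menten. Highest concentration tested 4 mM.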

Substrate in series [8]: C[C@@]1(O)[C@H](O)[C@@H](CO)O[C@H]1n1ccc(N)nc1=O
The description is as §4. It counts as cell-based. The note with it: Huh-7. The essentials: as §5

Substrate in series [9]: Nc1ccn([C@@H]2O[C@H](CO)[C@@H](O)[C@H]2F)c(=O)n1
The note with it: Homo sapiens; Huh-7.

Substrate in series [10]: Nc1ccn([C@H]2C[C@H](O)[C@@H](CO)O2)c(=O)n1
The note with it: Homo sapiens; Huh-7.

Substrate in series [11]: C[C@@]1(F)[C@H](O)[C@@H](CO)O[C@H]1n1ccc(N)nc1=O
The note with it: Homo sapiens; Huh-7.

Substrate in series [12]: C[C@@]1(O)[C@H](O)[C@@H](CO)O[C@H]1n1ccc(N)nc1=O
The note with it: Homo sapiens; Huh-7.

Substrate in series [13]: Nc1ccn([C@@H]2O[C@H](CO)[C@@H](O)[C@H]2F)c(=O)n1
The note with it: Homo sapiens; Huh-7. This is another data set of the same source.

Substrate in series [14]: Nc1ccn([C@H]2C[C@H](O)[C@@H](CO)O2)c(=O)n1
The note with it: Homo sapiens; Huh-7. This is another data set of the same source.

B1: UMP-CMP kinase (Homo sapiens), P30085 (protein)
chain: MKPLVVFVLGGPGAGKGTQCARIVEKYGYTHLSAGELLRDERKNPDSQYGELIEKYIKEGKIVPVEITISLLKREMDQTMAANAQKNKFLIDGFPRNQDNLQGWNKTMDGKADVSFVLFFDCNNEICIERCLERGKSSGRSDDNRESLEKRIQTYLQSTKPIIDLYEEMGKVKKIDASKSVDEVFDEVVQIFDKEG
On to B1, for which, in series [1], the Michaelis-Menten constant (Km) worked out at 870 µM and the kcat is 7.9 s⁻¹. Also, the kcat/Km in [2] was 9100 M⁻¹ s⁻¹.

B2: Deoxycytidylate deaminase (Homo sapiens), P32321 (protein)
chain: MSEVSCKKRDDYLEWPEYFMAVAFLSAQRSKDPNSQVGACIVNSENKIVGIGYNGMPNGCSDDVLPWRRTAENKLDTKYPYVCHAELNAIMNKNSTDVKGCSMYVALFPCNECAKLIIQAGIKEVIFMSDKYHDSDEATAARLLFNMAGVTFRKFIPKCSKIVIDFDSINSRPSQKLQ
Take B2: the values for the Michaelis-Menten constant (Km) in series [3] and in series [4] were 87 µM and 2000 µM, respectively. Also, the kcat was 246 s⁻¹ in series [3] and 0.82 s⁻¹ in series [4]. Further, the kcat/Km is 2.8e+06 M⁻¹ s⁻¹ in series [5] and 400 M⁻¹ s⁻¹ in [6].

B3: Cytidine deaminase (Homo sapiens), P32320 (protein)
chain: MAQKRPACTLKPECVQQLLVCSQEAKKSAYCPYSHFPVGAALLTQEGRIFKGCNIENACYPLGICAERTAIQKAVSEGYKDFRAIAIASDMQDDFISPCGACRQVMREFGTNWPVYMTKPDGTYIVMTVQELLPSSFGPEDLQKTQ
Regarding B3, the Km in series [7] worked out at 4000 µM; in series [8], 3100 µM; in series [9], 27 µM; in series [10], 41 µM. In addition, the kcat in series [7] stood at 0.26 s⁻¹; in series [8] it was 0.18 s⁻¹; in [9] it was 3.8 s⁻¹; in series [10] it was 4.8 s⁻¹. Also, the kcat/Km in series [11] was 65 M⁻¹ s⁻¹; in series [12] it was 58 M⁻¹ s⁻¹; in [13], 140000 M⁻¹ s⁻¹; in series [14] it was 120000 M⁻¹ s⁻¹.
